System: Fibroblast
Test: Multiplex assay against human fibroblast
Type: toxicity, cell-based
Summary of the method: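 Tubulin, mitochondrial-mass and membrane-permeability phenotypes are per cents of healthy-nucleus cells. Cells were gated by CellPathfinder machine learning into Hoechst high-intensity objects or normal cells, normal cells into healthy, pyknosed or fragmented nuclei, and pyknosed cells into mitotic or apoptotic. Before that, live cells stained at seeding with Hoechst33342, BioTracker Green Microtubule Cytoskeleton Dye, MitoTracker Red and Annexin V Alexa Fluor 680 were imaged on a CQ1 microscope at 37°C and 5% CO2 after compound addition.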

[1] = 12 h, 1 µM, compound concentration 1 uM, replicate 1
[2] = 12 h, 1 µM, compound concentration 1 uM, replicate 2
[3] = 12 h, 10 µM, compound concentration 10 uM, replicate 1
[4] = 12 h, 10 µM, compound concentration 10 uM, replicate 2
[5] = 24 h, 1 µM, compound concentration 1 uM, replicate 1
[6] = 24 h, 1 µM, compound concentration 1 uM, replicate 2
[7] = 24 h, 10 µM, compound concentration 10 uM, replicate 1
[8] = 24 h, 10 µM, compound concentration 10 uM, replicate 2
[9] = 48 h, 1 µM, compound concentration 1 uM, replicate 1
[10] = 48 h, 1 µM, compound concentration 1 uM, replicate 2
[11] = 48 h, 10 µM, compound concentration 10 uM, replicate 1
[12] = 48 h, 10 µM, compound concentration 10 uM, replicate 2

Nc1nc(CC(=O)Nc2ccc(CCNC[C@H](O)c3ccccc3)cc2)cs1 [MIRABEGRON]
Population Apoptotic (%) [1]: 53%
Population Fragmented Nuclei (%) [1]: 19%
Population Healthy Nuclei (%) [1]: 62%
Population Hoechst High Intensity Objects (%) [1]: 5%
Population Membrane Permeable-Phenotype (%) [1]: 0%
Population Mitochondria Different-Phenotype (%) [1]: 6%
Population Mitotic Cells (%) [1]: 46%
Population Normal (%) [1]: 94%
Population Pyknosed Nuclei (%) [1]: 18%
Population Tubulin-Different-Phenotype (%) [1]: 25%
Total Cell Count [1]: 164
Population Apoptotic (%) [2]: 31%
Population Fragmented Nuclei (%) [2]: 27%
Population Healthy Nuclei (%) [2]: 52%
Population Hoechst High Intensity Objects (%) [2]: 4%
Population Membrane Permeable-Phenotype (%) [2]: 9%
Population Mitochondria Different-Phenotype (%) [2]: 12%
Population Mitotic Cells (%) [2]: 68%
Population Normal (%) [2]: 95%
Population Pyknosed Nuclei (%) [2]: 19%
Population Tubulin-Different-Phenotype (%) [2]: 46%
Total Cell Count [2]: 189
Population Apoptotic (%) [3]: 46%
Population Fragmented Nuclei (%) [3]: 15%
Population Healthy Nuclei (%) [3]: 75%
Population Hoechst High Intensity Objects (%) [3]: 3%
Population Membrane Permeable-Phenotype (%) [3]: 0%
Population Mitochondria Different-Phenotype (%) [3]: 4%
Population Mitotic Cells (%) [3]: 53%
Population Normal (%) [3]: 96%
Population Pyknosed Nuclei (%) [3]: 9%
Population Tubulin-Different-Phenotype (%) [3]: 19%
Total Cell Count [3]: 171
Population Apoptotic (%) [4]: 30%
Population Fragmented Nuclei (%) [4]: 31%
Population Healthy Nuclei (%) [4]: 41%
Population Hoechst High Intensity Objects (%) [4]: 5%
Population Membrane Permeable-Phenotype (%) [4]: 1%
Population Mitochondria Different-Phenotype (%) [4]: 3%
Population Mitotic Cells (%) [4]: 69%
Population Normal (%) [4]: 94%
Population Pyknosed Nuclei (%) [4]: 27%
Population Tubulin-Different-Phenotype (%) [4]: 45%
Total Cell Count [4]: 137
Population Apoptotic (%) [5]: 59%
Population Fragmented Nuclei (%) [5]: 17%
Population Healthy Nuclei (%) [5]: 64%
Population Hoechst High Intensity Objects (%) [5]: 5%
Population Membrane Permeable-Phenotype (%) [5]: 1%
Population Mitochondria Different-Phenotype (%) [5]: 4%
Population Mitotic Cells (%) [5]: 40%
Population Normal (%) [5]: 94%
Population Pyknosed Nuclei (%) [5]: 18%
Population Tubulin-Different-Phenotype (%) [5]: 28%
Total Cell Count [5]: 156
Population Apoptotic (%) [6]: 58%
Population Fragmented Nuclei (%) [6]: 27%
Population Healthy Nuclei (%) [6]: 57%
Population Membrane Permeable-Phenotype (%) [6]: 9%
Population Mitochondria Different-Phenotype (%) [6]: 7%
Population Mitotic Cells (%) [6]: 41%
Population Pyknosed Nuclei (%) [6]: 14%
Population Tubulin-Different-Phenotype (%) [6]: 45%
Total Cell Count [6]: 179
Population Apoptotic (%) [7]: 53%
Population Fragmented Nuclei (%) [7]: 15%
Population Healthy Nuclei (%) [7]: 75%
Population Hoechst High Intensity Objects (%) [7]: 2%
Population Membrane Permeable-Phenotype (%) [7]: 0%
Population Mitochondria Different-Phenotype (%) [7]: 4%
Population Mitotic Cells (%) [7]: 46%
Population Normal (%) [7]: 97%
Population Pyknosed Nuclei (%) [7]: 8%
Population Tubulin-Different-Phenotype (%) [7]: 24%
Total Cell Count [7]: 181
Population Apoptotic (%) [8]: 55%
Population Fragmented Nuclei (%) [8]: 29%
Population Healthy Nuclei (%) [8]: 48%
Population Hoechst High Intensity Objects (%) [8]: 4%
Population Membrane Permeable-Phenotype (%) [8]: 4%
Population Mitochondria Different-Phenotype (%) [8]: 6%
Population Mitotic Cells (%) [8]: 44%
Population Normal (%) [8]: 95%
Population Pyknosed Nuclei (%) [8]: 21%
Population Tubulin-Different-Phenotype (%) [8]: 44%
Total Cell Count [8]: 131
Population Apoptotic (%) [9]: 76%
Population Fragmented Nuclei (%) [9]: 23%
Population Healthy Nuclei (%) [9]: 60%
Population Hoechst High Intensity Objects (%) [9]: 7%
Population Membrane Permeable-Phenotype (%) [9]: 2%
Population Mitochondria Different-Phenotype (%) [9]: 6%
Population Mitotic Cells (%) [9]: 23%
Population Normal (%) [9]: 92%
Population Pyknosed Nuclei (%) [9]: 15%
Population Tubulin-Different-Phenotype (%) [9]: 28%
Total Cell Count [9]: 176
Population Apoptotic (%) [10]: 50%
Population Fragmented Nuclei (%) [10]: 40%
Population Healthy Nuclei (%) [10]: 52%
Population Hoechst High Intensity Objects (%) [10]: 2%
Population Membrane Permeable-Phenotype (%) [10]: 4%
Population Mitochondria Different-Phenotype (%) [10]: 10%
Population Mitotic Cells (%) [10]: 50%
Population Normal (%) [10]: 97%
Population Pyknosed Nuclei (%) [10]: 7%
Population Tubulin-Different-Phenotype (%) [10]: 32%
Total Cell Count [10]: 195
Population Apoptotic (%) [11]: 64%
Population Fragmented Nuclei (%) [11]: 18%
Population Healthy Nuclei (%) [11]: 74%
Population Hoechst High Intensity Objects (%) [11]: 4%
Population Membrane Permeable-Phenotype (%) [11]: 0%
Population Mitochondria Different-Phenotype (%) [11]: 4%
Population Mitotic Cells (%) [11]: 35%
Population Normal (%) [11]: 95%
Population Pyknosed Nuclei (%) [11]: 7%
Population Tubulin-Different-Phenotype (%) [11]: 21%
Total Cell Count [11]: 194
Population Apoptotic (%) [12]: 75%
Population Fragmented Nuclei (%) [12]: 39%
Population Healthy Nuclei (%) [12]: 48%
Population Hoechst High Intensity Objects (%) [12]: 3%
Population Membrane Permeable-Phenotype (%) [12]: 6%
Population Mitochondria Different-Phenotype (%) [12]: 6%
Population Mitotic Cells (%) [12]: 25%
Population Normal (%) [12]: 96%
Population Pyknosed Nuclei (%) [12]: 12%
Population Tubulin-Different-Phenotype (%) [12]: 51%
Total Cell Count [12]: 132
